This is a sample that favours compounds with a hit; in the whole collection about 2.5% have one here.
proKLK7 act: proKLK7 (human) activation, primary screen. purified proKLK7, EDANS-DABCYL substrate fluorescence; 100% is mature enzyme control, 0% vehicle. activation, % at 7 µM. 370,000 compounds, 0.9% hits;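 active = activation above the mean of all tested compounds plus 3 SD, computed per campaign excluding outliers beyond control limits, cut at about 13% in these data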
ADAM10 inh: inhibits human ADAM10; O14672; recombinant ADAM10, EDANS/DABCYL FRET peptide cleavage, 3 h; inhibition, % at 7 µM; 370,000 compounds, 0.62% hits; AID 720582;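 active = inhibition above a per-campaign cutoff equal to the mean of compounds falling between control-based bounds plus 3 SD, cut at about 20% in these data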;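 also: 0% = DMSO wells while the 100% control is not disclosed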
NR2E3 ag-1: agonists of human nuclear receptor NR2E3; AID 2300; inhibition of corepressor binding, % at 4.78 µM; Q9Y5X4; 320,000 compounds, 0.12% hits; GST-NR2E3/biotin-RetCOR TR-FRET, 1536-well;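 active = percent inhibition above the cutoff of mean plus 3 SD of all tested compounds, set per screening campaign, cut at about 20% in these data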;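 also: 0% = DMSO wells and 100% = biotin wells as full block of FRET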
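System: GST-tagged NR2E3 plus biotinylated RetCOR corepressor; Amount: 1.35 nM GST-tagged NR2E3 final; Dosing: single nominal compound dose of 4.8 µM; Schedule: 5 h incubation at 4 °C; Technique: TR-FRET with europium anti-GST and streptavidin-D2, 340 nm excitation; Controls: biotin wells as high control, 0.6% DMSO wells as low control.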
NR2E3 ag-2: agonists of human NR2E3 nuclear receptor | 360,000 compounds, 0.35% hits | Q9Y5X4 | inhibition of corepressor binding, % at 3.98 µM | AID 602229 | CHO-S Gal4-NCOR/VP16-NR2E3 two-hybrid, luciferase;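 active = inhibition above the mean of all tested compounds plus 3 SD, cut at about 70% in these data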;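 also: 0% = DMSO with NR2E3 transfected cells and 100% = cells lacking NR2E3 construct; higher means lower luciferase signal from less NR2E3 corepressor binding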
GASC-1 inh: inhibitors of human GASC-1 (JMJD2C) demethylase. inhibition, % at 2.35 µM. 330,000 compounds, 0.069% hits. GST-JMJD2C(1-420) H3K9me3 demethylation, DELFIA europium;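 active = more than half of a compound's replicate wells show inhibition beyond 50%, single wells judged on their own value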;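 also: signal counts dimethyl H3K9 product captured on neutravidin plate; 0% = median of DMSO wells and 100% = 0.3 times that DMSO median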
ADAM17 inh: ADAM17 inhibition, QFRET primary screen. inhibition, % at 6.95 µM. recombinant ADAM17, EDANS/DABCYL FRET peptide cleavage. AID 720648. P78536. 370,000 compounds, 0.83% hits;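 active = inhibition above the mean of compounds lying between control limits plus 3 SD, set per campaign, cut at about 8.5% in these data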;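 also: 0% = DMSO-only wells as the low control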
Target sequence (P78536 215-824 limits assumed): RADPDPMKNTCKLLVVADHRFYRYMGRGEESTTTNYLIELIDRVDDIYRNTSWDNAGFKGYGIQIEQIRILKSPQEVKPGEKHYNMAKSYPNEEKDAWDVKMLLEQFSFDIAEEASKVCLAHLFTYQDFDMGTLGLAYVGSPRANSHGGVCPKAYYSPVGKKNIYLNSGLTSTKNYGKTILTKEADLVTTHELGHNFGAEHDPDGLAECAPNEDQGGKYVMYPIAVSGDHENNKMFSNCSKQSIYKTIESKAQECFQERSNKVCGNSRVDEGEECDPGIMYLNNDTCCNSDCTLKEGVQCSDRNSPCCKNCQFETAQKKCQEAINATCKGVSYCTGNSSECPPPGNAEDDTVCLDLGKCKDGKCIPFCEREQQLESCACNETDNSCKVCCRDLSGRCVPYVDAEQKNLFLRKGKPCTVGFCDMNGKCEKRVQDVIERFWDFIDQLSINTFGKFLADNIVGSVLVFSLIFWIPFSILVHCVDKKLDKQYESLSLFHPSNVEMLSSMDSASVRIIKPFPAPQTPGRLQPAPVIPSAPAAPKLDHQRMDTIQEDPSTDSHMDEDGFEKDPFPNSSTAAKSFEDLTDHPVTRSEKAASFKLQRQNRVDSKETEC
ADAM10 counter: counter-screen for ADAM17 exosite inhibitors: inhibitors of human ADAM10; shares compounds with ADAM17 inh; recombinant ADAM10, EDANS/DABCYL FRET peptide cleavage, 3 h; inhibition, % at 6.95 µM; 2,900 compounds, 47% hits; AID 743256;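 active = mean inhibition over the triplicate runs exceeds the activity threshold set in the earlier primary screen, cut at about 20% in these data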;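 also: 0% = DMSO wells and 100% = marimastat wells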
ADAM17 confirm: human ADAM17 inhibition, confirmation. inhibition, % at 6.95 µM. shares compounds with ADAM17 inh. recombinant ADAM17, EDANS/DABCYL QFRET peptide cleavage. AID 743257. 2,900 compounds, 65% hits;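 active = mean inhibition across replicates above the hit cutoff set in the primary screen, cut at about 8.5% in these data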;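 also: 0% = DMSO wells and 100% = marimastat wells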
Numbers without * were called inactive; . = not tested or not shown.

SMILES | proKLK7 act | ADAM10 inh | NR2E3 ag-1 | NR2E3 ag-2 | GASC-1 inh | ADAM17 inh | ADAM10 counter | ADAM17 confirm
CCCCC[C@@H](C)N1C[C@@H](COCc2ccccc2)Oc2cc(N3CCC[C@H]3CO)ccc2S1(=O)=O | -1 | 18 | . | -5 | . | 9.9* | 23* | 15*
CCC(Oc1ccc2c(=O)c(-c3ccccc3OC)coc2c1)C(=O)OCc1ccccc1 (stereo not drawn) | 1 | 17 | -2 | -25 | 2 | 11* | 27* | 12*
C[C@@]12C(=O)Nc3ccccc3C(=O)N1[C@H]1c3cc(Br)ccc3OC[C@@H]1[C@@H]2c1ccccc1 | -1 | 19 | 2 | -13 | -13 | 8.6* | 20* | 11*
COc1ccc(OC)c(C2=C/C(=C/c3ccccn3)C(=O)O2)c1 | 0 | -30 | 0 | -9 | 13 | -7 | . | .
CCCC[C@@H]1C=C(C(=O)O)[C@H](c2ccc(C)cc2)N1S(=O)(=O)c1ccc(C)cc1 | 0 | -10 | . | 9 | 12 | -6 | . | .
CCC1(CC)SCCNC1=O | 1 | 7 | . | -2 | . | 9.1* | -2 | 2
Cc1c2ccccc2nc2c(F)c(NCCO)c(F)c(F)c12 | 0 | -71 | 1 | -4 | 1 | -17 | . | .
O=C1C(=O)N(CCN2CCOCC2)C(c2ccncc2)/C1=C(/O)c1ccc2c(c1)OCO2 (stereo not drawn) | 0 | -4 | 5 | 20 | -19 | -2 | . | .
C=CCNC(=S)Nc1ccc(N(C)C)cc1 | 0 | -3 | -5 | -59 | 8 | 0 | . | .
Cc1ccc2sc(N3CCN(C(=O)c4ccc([N+](=O)[O-])o4)CC3)nc2c1C | 0 | -7 | -4 | -1 | -15 | -3 | . | .
CCC1C(=NO)C(CC)C(c2ccccc2)NC1c1ccccc1 (stereo not drawn) | -1 | 16 | 1 | -13 | 2 | 17* | 15 | 10*
COc1ccc(-c2csc(C(O)c3ccc(OC)cc3)n2)cc1 (stereo not drawn) | 0 | -16 | . | 20 | . | -2 | . | .
CCOc1ccccc1/C=N/NC(=O)Cc1csc(Nc2cccc(C(F)(F)F)c2)n1 | 0 | 9 | -1 | -13 | 12 | 7 | . | .
S=c1[nH]nc(COc2ccc(Cl)cc2)n1C1CCCCC1 | 0 | 6 | -4 | 1 | -5 | 11* | 12 | 4
CCC1CCC2(CC1)NC(=O)N(CC(=O)c1c(C)[nH]c3ccccc13)C2=O (stereo not drawn) | 0 | 18 | 3 | -6 | 9 | 8.9* | 4 | 8
CC(C)c1ccc(S(=O)(=O)N2CCN(C(=S)NCc3ccco3)CC2)cc1 | 0 | 5 | 3 | -10 | 0 | 9.5* | 28* | 17*
Cc1cccc2c(C(=O)O)c3c(nc12)CCCCC3 | 0 | -2 | 1 | -30 | -1 | -2 | . | .
CN(C)c1ccc(N=Nc2ccccc2C(=O)OCC(=O)N2CCCCCC2)cc1 | 1 | 18 | 0 | -95 | -9 | 13* | 16 | 8.7*
Cc1cccc(-c2n[nH]nc2C2=CC(=O)CC(C)(C)C2)c1 | 1 | -16 | . | 11 | . | -6 | . | .
Cc1c(C(=O)NCc2ccccc2)oc2ccc(S(=O)(=O)N3CCC4(CC3)OCCO4)cc12 | 1 | 12 | 2 | 5 | -30 | 9.6* | 4 | 6
Nn1c(COc2cccc(Br)c2)nnc1SCC(=O)N1CCc2ccccc2C1 | 0 | 10 | 1 | 2 | 13 | 12* | 5 | 7
COc1ccc(-c2nnc(SCC(=O)Nc3ccc4cn[nH]c4c3)n2Cc2ccco2)cc1 | 0 | -7 | . | . | . | -1 | . | .
Cc1ccc(S(=O)(=O)NN2C(=O)c3ccccc3NC2c2ccccc2O)cc1 (stereo not drawn) | 3 | -53 | 3 | -14 | -3 | -17 | . | .

Screens deposited in PubChem BioAssay by several laboratories.
